SENP7 inh: inhibitors of human SENP7 protease. Q9BQF6. recombinant SENP7, Z-RLRGG-aminoluciferin luminescence, 40 min. inhibition, % at 5 µM. hit rate 1.5% among 330,000;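 active = inhibition above about 50% at the single test dose, limit read from the data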;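 note: plate controls were DMSO with enzyme for no effect and no enzyme buffer wells for full effect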
Platelet DG rel: modulates dense granule release in human platelets; hit rate 0.22% among 300,000; inhibition, %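 (compounds screened at 7.5 µM in platelet-rich plasma)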; human platelet-rich plasma, SFLLRN dense granule ATP release, luminescence;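 active = mean replicate score, as percent of positive control, at or above 50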
SENP1 FRET inh: blocks the human SENP1 SUMO protease catalytic domain. recombinant SENP1 catalytic domain, CyPet-SUMO1-YPet FRET cleavage. inhibition, % at 10 µM. hit rate 0.21% among 360,000;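 active = inhibition at least 30% at 10 µM, raw YFP signal under a set limit, fluorescence ratio 0.5 to 1.5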;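 note: 0% = enzyme with DMSO and 100% = no enzyme wells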
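Assay system: hSENP1 catalytic domain, recombinant. Amount: SENP1 enzyme, 20 pM final. Schedule: 50 min reaction, RT, dark. Technique: FRET, CFP and YFP emission. Control set: no-enzyme wells low, DMSO-plus-enzyme wells high control.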
SENP6 block: blocks the human protease SENP6; AID 2599; Recombinant SENP6 catalytic domain, aminoluciferin luminescence; Q9GZR1; inhibition, % at 10 µM; hit rate 1.8% among 330,000;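 active = inhibition above about 50% at the single tested dose, limit read from the data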;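 note: plate controls were DMSO wells with enzyme for no effect and DMSO wells lacking enzyme for full effect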
Target sequence (Q9GZR1 628-1112 limits assumed): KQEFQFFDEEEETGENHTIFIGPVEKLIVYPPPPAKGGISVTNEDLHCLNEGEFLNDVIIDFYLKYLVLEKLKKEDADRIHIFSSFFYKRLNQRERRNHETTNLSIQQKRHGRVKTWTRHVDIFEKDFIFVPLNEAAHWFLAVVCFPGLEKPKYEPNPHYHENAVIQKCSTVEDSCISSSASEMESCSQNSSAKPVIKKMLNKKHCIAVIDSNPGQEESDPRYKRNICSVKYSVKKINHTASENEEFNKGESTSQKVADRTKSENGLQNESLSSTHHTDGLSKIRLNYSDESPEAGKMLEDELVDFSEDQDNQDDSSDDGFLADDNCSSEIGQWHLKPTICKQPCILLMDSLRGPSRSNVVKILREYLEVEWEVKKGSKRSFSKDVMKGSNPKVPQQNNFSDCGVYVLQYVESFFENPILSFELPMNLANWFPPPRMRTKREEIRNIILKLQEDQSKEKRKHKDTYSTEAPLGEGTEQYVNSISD
SENP8 block-1: SENP8 protease inhibition. purified SENP8, Z-RLRGG-aminoluciferin cleavage, luminescence. hit rate 1.2% among 330,000. inhibition, % at 10 µM; in the data active = inhibition above about 50%
SENP8 block-2: inhibitors of human SENP8 protease; hit rate 0.64% among 360,000; inhibition, % at 20 µM; recombinant SENP8, Nedd8 substrate fluorescence; in the data active = inhibition mostly above about 40%, no sharp cut-off; inactive = mostly below about 27%
SENP8 confirm: human SENP8 inhibition, confirmed; shares compounds with SENP7 inh; Recombinant SENP8, Z-RLRGG-aminoluciferin luminescence, 60 min; inhibition, % at 12.5 µM; hit rate 40% among 6,200; AID 488912;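 active = mean inhibition across replicates above about 50%, limit read from the data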
SENP6 confirm: human SENP6 inhibition, confirmed. shares compounds with SENP7 inh. recombinant SENP6, Z-RLRGG-aminoluciferin luminescence. inhibition, % at 12.5 µM. hit rate 58% among 6,200. AID 488915
SENP7 conf: confirmation of human SENP7 protease inhibitors; recombinant SENP7, Z-RLRGG-aminoluciferin luminescence, 40 min; inhibition, % at 12.5 µM; AID 488917; hit rate 69% among 6,200; shares compounds with SENP7 inh
Casp3 SENP sel: caspase-3 inhibition (SENP selectivity assay); AID 488918; shares compounds with SENP7 inh; hit rate 60% among 6,200; inhibition, % at 12.5 µM; purified caspase-3, Z-DEVD-aminoluciferin luminescence, 60 min;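 active = mean inhibition above about 50%, limit read from the data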;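 note: plate controls were enzyme with DMSO for no effect and wells without caspase-3 for full effect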
SENP luc ctr: counter-screen for SENP inhibitors: luminescence interference. shares compounds with SENP7 inh. Pre-incubated SENP8/Z-RLRGG-aminoluciferin, luciferase luminescence interference. inhibition, % at 12.5 µM. hit rate 39% among 6,200. AID 488919;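 active = mean inhibition above about 50% when retested at one dose, limit read from the data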;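 note: plate controls were DMSO wells with completed reaction for no effect and substrate without enzyme for full effect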
An asterisk follows results filed as active; i = inactive; . = no result shown. In the library only some 2.6% were active in any assay of this set; here they are far more common.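 Rule for the calls, unless noted: active = mean inhibition above about 50% in the one-dose retest (limit read from the data); inactive = the rest.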

SMILES	SENP7 inh	Platelet DG rel	SENP1 FRET inh	SENP6 block	SENP8 block-1	SENP8 block-2	SENP8 confirm	SENP6 confirm	SENP7 conf	Casp3 SENP sel	SENP luc ctr
COc1ccc(/C(N)=N/OC(=O)c2ccc3c(c2)OCO3)cc1	68*	-4	1	50	28	16	9	25	31	30	4
CCN(CC)c1ccc(/C=N/N2C(=O)c3ccccc3C2=O)cc1	45	-3	-1	63*	33	-4	-6	16	-5	-1	-1
COc1ccc(N2CCN(S(=O)(=O)CCNC(=O)C3CC3)CC2)cc1	10	3	3	4	4	13	.	.	.	.	.
O=C(Nc1nc2c(s1)C(=O)CCC2)c1ccccc1	97*	-10	1	97*	95*	-29	97*	98*	101*	97*	96*
O=C(/C=C/Nc1ccc(F)c(Cl)c1)c1ccco1	27	5	-47	70*	45	-378	67*	66*	88*	56*	14
COc1ccc(-c2nn(-c3ccccc3)cc2CNC[C@H]2O[C@@H](n3cnc4c(=O)[nH]c(N)nc43)[C@H](O)[C@@H]2O)cc1	.	.	-3	.	.	16	.	.	.	.	.
Cc1cc(C)cc(S(=O)(=O)c2cn(C)c3cc(N4CCN(C)CC4)c(F)cc3c2=O)c1	3	-6	-1	13	-1	-163	.	.	.	.	.
COc1cc(OC)c(-c2nc3ccccc3s2)cc1OC	4	-3	-1	-8	-10	-399	.	.	.	.	.
Cc1ccc(S(=O)(=O)/N=C(/NC(=S)Nc2ccccc2)c2ccccc2)cc1	47	4	-4	74*	37	13	67*	65*	86*	35	28
CCCCn1c(O)c(N=Nc2ccccn2)c2ccccc21	5	-7	20	-10	-9	8	.	.	.	.	.
CCOC(=O)c1cnn(-c2ncnc3c2oc2ccccc23)c1N	73*	2	-2	16	9	15	2	8	32	44	12
CCOc1ccc(/C=C\C(C)=N\O)cc1	-3	39	1	91*	84*	9	90*	90*	100*	93*	90*
CCCN=C(C)c1c(-c2ccccc2)[nH]n(-c2nc3ccccc3s2)c1=O	0	4	2	0	-1	13	.	.	.	.	.
CC(C)(C)C(=O)OCc1nc(-c2ccc(F)cc2)cs1	45	-5	2	52*	24	16	-4	27	71*	25	6
CCOCCC(=O)Nc1ccc2c(c1)c(=O)n(C)n2C/C=C/c1ccccc1	.	.	0	.	.	i	.	.	.	.	.
CCc1ccc(CNc2ccc(O)cc2)cc1	24	5	4	81*	77*	70*	14	12	-1	6	5
N#C/C(=C\c1cccc2ccccc12)c1nn(-c2ccccc2)c(N)c1C#N	3	1	.	-4	8	.	.	.	.	.	.
O=C(c1cc(-c2ccc(Cl)cc2Cl)on1)N1CCOCC1	-9	-6	1	62*	47	13	49	49	85*	72*	51*
COc1cccc(/C=N/NC(=O)c2ccoc2C)c1	88*	22	4	91*	82*	12	89*	87*	98*	95*	86*
COCCCNC(=O)Cn1cnc2sc(C)c(S(=O)(=O)N3CC(C)CC(C)C3)c2c1=O (stereo not given)	2	1	0	-11	2	3	.	.	.	.	.
CC(=Nc1cccc(O)c1)c1sc2ccccc2c1O	90*	2	-75	91*	90*	-5	84*	82*	93*	54*	72*
Cn1cccc1/C=C1\SC(=S)N(NC(=O)c2ccccc2)C1=O	.	.	-81	.	.	32	.	.	.	.	.
CC(=O)/C(N=Nc1ccc(C(=O)O)cc1[N+](=O)[O-])=C(\C)O	59*	2	3	-5	51*	24	54*	51*	84*	92*	64*
Cc1cccc(C(=O)NNC(=O)c2ccc(Cl)cc2)c1O	31	-9	2	55*	29	1	52*	48	77*	71*	62*
CC(C)(C)NC(=O)CSc1ncccc1-c1nc2ccccc2[nH]1	5	-4	-2	-16	4	-278	.	.	.	.	.
SMILES	SENP7 inh	Platelet DG rel	SENP1 FRET inh	SENP6 block	SENP8 block-1	SENP8 block-2	SENP8 confirm	SENP6 confirm	SENP7 conf	Casp3 SENP sel	SENP luc ctr
Brc1ccc2nc(-c3c[nH]c4ccccc34)cn2c1	24	6	0	81*	79*	-157	49	90*	97*	68*	90*
O=C(Nc1ccccc1)Nc1cccc2cccnc12	74*	8	-2	42	60*	8	80*	80*	94*	59*	77*
Cc1oc(-c2ccccc2)nc1C(=O)OCC(=O)NC(=O)NCC(C)C	65*	1	-7	-23	26	-3	4	6	17	28	12
COc1cc(CN2CCc3ccccc3C2)cc([N+](=O)[O-])c1O	1	3	2	4	-1	14	.	.	.	.	.
Nc1ccc(Oc2ccc3c(c2)C(=O)N(CC2CCCO2)C3=O)cc1 (stereo not given)	0	-4	0	-25	-5	11	.	.	.	.	.
COc1ccc(OCC(=O)N/N=C2\CCCCc3ccccc32)cc1	-11	-5	2	-17	-7	3	.	.	.	.	.
Cc1cc(C)c(NC(=O)C2CCCCN2C)c(C)c1 (stereo not given)	80*	-4	1	-25	-2	14	8	10	-3	2	-1
N#CC(c1ccccc1)c1ccc([N+](=O)[O-])cc1 (stereo not given)	.	.	1	.	.	1	.	.	.	.	.
CC(C)NC(=O)C1(C)CN(S(C)(=O)=O)CC(=O)N1CCCn1ccnc1 (stereo not given)	.	.	-6	.	.	-8	.	.	.	.	.
COCCCNC(=O)COC(=O)c1ccc(-c2nc3ccccc3s2)s1	86*	26	-1	86*	82*	-433	61*	66*	91*	78*	59*
CCC(=NCc1ccccc1)c1c(C(F)(F)F)[nH]n(-c2nc3ccccc3s2)c1=O	89*	-1	2	85*	60*	7	18	12	20	64*	49

High-throughput results: PubChem BioAssay, several laboratories
